# Source: PubChem (Broad Institute)
# Rows were chosen to be rich in hits. Some 4% of all compounds tested hit in one or more screens of this group.
# E-sel inducer: E-selectin induction on HUVECs | P16581 | HUVEC E-selectin immunofluorescence imaging; normalized: neutral wells 0, TNF-alpha wells 100 | activation, % at 7.58 µM | 0.37% of 260,000 active;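 active = mean E-selectin-positive cell signal at least 10% of the positive control, reached in at least 60% of replicates, without over 20% cell loss; inconclusive = no rule given, readout overlaps actives, possibly toxicity-flagged; inactive = the rest, including those meeting only one limit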
#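 Material: HUVEC primary endothelial cells; Amount: 3,000 cells per well; Dosing: single concentration; Medium: EGM-2 growth medium on 0.1% gelatin-coated wells; Read-out basis: percent E-selectin-positive cells; Signal: immunofluorescence imaging; Control set: TNF-alpha, DMSO.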
# Statin myotox sup: suppression of simvastatin myotoxicity; C2C12 myotubes + simvastatin, ATP luminescence, 48 h; scaled: DMSO 0, geranylgeraniol control 100; rescue of ATP level, % at 7.49 µM; 0.78% of 330,000 active;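 active = mean ATP rescue above about 67%, or every replicate alone reaching that limit, limit read from the data, passing the limit was not always enough; inconclusive = no clear call, values can overlap the other calls; inactive = mean under the limit and some replicate under it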;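 also: myotubes were challenged with 10 µM simvastatin during compound exposure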
# FGF22 binding: FGF22 (human) thermal shift binding | 1.5% of 340,000 active | activity (Tm shift, normalised), % at 9.99 µM | AID 651658 | recombinant FGF22 thermal shift, SYPRO orange fluorescence; percent of sucrose octasulfate shift, DMSO zero;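 active = mean Tm shift, scaled 0 neutral to 100 positive control, at about 1.3% or above, every replicate too, limit read from the data; inconclusive = no clear call, values can overlap the other calls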
# Target sequence (Q9HCT0 whole entry, looked up): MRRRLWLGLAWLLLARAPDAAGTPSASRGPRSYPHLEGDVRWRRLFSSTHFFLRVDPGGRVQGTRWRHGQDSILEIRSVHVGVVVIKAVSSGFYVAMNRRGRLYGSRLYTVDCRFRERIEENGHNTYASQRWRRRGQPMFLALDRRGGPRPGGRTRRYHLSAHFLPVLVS
# SIRT5 inh: inhibitors of human sirtuin-5 desuccinylase; Q9NXA8; Purified SirT5, succinyl-peptide AMC, trypsin-coupled fluorescence; inhibition, % at 15 µM; 1.1% of 330,000 active; in the data active = inhibition above about 15%; inconclusive = no clear call, values can overlap the other calls
# Target sequence (Q9NXA8 whole entry, looked up): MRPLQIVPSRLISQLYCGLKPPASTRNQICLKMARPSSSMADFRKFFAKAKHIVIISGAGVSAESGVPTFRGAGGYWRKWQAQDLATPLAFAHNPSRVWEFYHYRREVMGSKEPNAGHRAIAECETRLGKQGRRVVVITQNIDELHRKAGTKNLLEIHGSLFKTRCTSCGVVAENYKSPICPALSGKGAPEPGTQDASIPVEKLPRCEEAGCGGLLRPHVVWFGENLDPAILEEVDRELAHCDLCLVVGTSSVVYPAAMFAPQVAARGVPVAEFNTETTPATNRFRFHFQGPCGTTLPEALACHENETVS
# rRNA inh HTS: inhibits bacterial ribosomal RNA function over humanized ribosomes; GFP signal change (wild-type ribosome), % (concentration not given with the values); E. coli WT GFP vs humanized-ribosome RFP mutants, fluorescence, 24 h; active compounds read low; DMSO median 0, no signal -100; 1.6% of 350,000 active;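 active = significant combined selectivity score with lowered wild-type GFP, culture density cut under 30%, mutant RFP and density less affected; inactive = any of these conditions unmet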
# FN deposit inh: fibronectin deposition inhibition | AH1F fibroblasts, Alexa488-fibronectin deposition fluorescence, overnight | inhibition, % at 12.6 µM | 0.086% of 350,000 active | AID 743247;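 active = mean inhibition across replicates of 30% or more, regardless of how many single replicates reach that level; inconclusive = mean under 30% yet at least half of replicates reach 30%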
#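 test system = AH1F fibroblasts assembling fluorescent fibronectin matrix | quantity = 10000 AH1F cells per well | buffer or medium = DMEM plus 2% serum, read in PBS | doses = single dose, pinned | incubation = 1 h cell attachment, overnight exposure to compound and label | detection = fluorescence at 485 nm excitation, 525 nm emission | read-out basis = inhibition from reduced deposited-fibronectin fluorescence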
# A number is an active result; n = inactive; u = inconclusive; x = no result shown; ! = not active in a repeat.
SMILES,E-sel inducer,Statin myotox sup,FGF22 binding,SIRT5 inh,rRNA inh HTS,FN deposit inh
CC(=O)Nc1cccc(Oc2ncnc3scc(-c4ccccc4)c23)c1,x,n,x,x,x,n
C[C@@H]1CCCCO[C@H](CN(C)C(=O)Nc2ccc(F)cc2)[C@H](C)CN([C@@H](C)CO)C(=O)c2cc(NS(C)(=O)=O)ccc2O1,n,x,n,n,n,x
Cc1ccc(NS(=O)(=O)c2ccc3c(c2)NC(=O)CCS3)c(C)c1,x,n,n,n,-32.8,n
CCc1nnc(NS(=O)(=O)c2ccc(N/C=C(\C=O)c3nc4cc(Cl)ccc4o3)cc2)s1,x,93,x,n,n,n
Cc1cccc(C)c1NC(=O)C1C(c2ccc3c(c2)OCO3)=Nc2ccccc2N1C(=O)c1cccc(C(F)(F)F)c1 (centres undefined),n,x,n,x,n,n
Cc1ccc(C(=O)N/N=C/c2cc(Br)ccc2O)cn1,n,n,n,n,n,n
CN(C)S(=O)(=O)c1ccc(NC(=O)CN2CCOCC2)cc1,n,n,n,n,n,n
Cc1cc(N/N=C/c2ccc(Cl)cc2)nc(NCc2ccccc2)n1,n,x,1.6,n,n,n
COc1ccc(NC(=O)C2CC3C=CC2C3)c([N+](=O)[O-])c1 (centres undefined),n,x,n,n,-21.8,x
COc1cc(C=NNC(=O)c2ccccc2NS(=O)(=O)c2cccs2)cc(OC)c1O,n,n,n,n,n,n
C[C@@H]1CN([C@@H](C)CO)C(=O)c2cccc(NC(=O)Nc3ccccc3)c2O[C@H]1CN(C)S(=O)(=O)c1ccc(F)cc1,n,n,n,n,n,x
C[C@@H]1CN([C@H](C)CO)C(=O)c2cc(NC(=O)Nc3ccc(F)cc3)ccc2O[C@H]1CN(C)S(=O)(=O)c1cccs1,39,n,n,n,n,x
COc1ccccc1S(=O)(=O)Nc1ccc2c(c1)C(=O)N(C)C[C@@H](OC)[C@H](C)CN[C@@H](C)CO2,n,n,n,n,n,n
Cc1ccc(NS(=O)(=O)c2ccc3c(c2)NC(=O)CCS3)c(Cl)c1,x,n,n,n,n,n
COc1cc2c(cc1OC)CN(C(=O)[C@@H]1[C@H]3C(=O)O[C@H](c4ccccc4)[C@H](c4ccccc4)N3[C@H](c3ccc(OCCO)cc3)[C@@]13C(=O)Nc1ccc(C#CCNC(N)=O)cc13)CC2,x,x,n,22.9,x,x
CCc1ccc(CCC(=O)Nc2sc(C)c(C)c2C(=O)OC)o1,x,94,n,n,n,x
CO[C@H]1CN(C)C(=O)c2cc(NC(=O)Cc3ccccc3)ccc2OC[C@@H](C)N(C(C)=O)C[C@@H]1C,n,n,n,n,n,n
O=C(Nc1cccnc1)c1cc(Br)c(Br)s1,n,n,n,n,n,n
Nc1ccc(Cc2ccc([N+](=O)[O-])cc2)cc1,n,n,43.1,x,n,n
CO[C@H]1CN(C)C(=O)c2cc(NC(=O)C3CCCC3)ccc2OC[C@@H](C)N(C(=O)CC2CC2)C[C@H]1C,n,n,n,n,n,x
O=C1/C(=C/c2cccs2)SC(=S)N1c1ccccc1,x,n,x,x,x,n
CC(C)CCNC(=O)c1ccc2c(c1)ncn2C1CCCC1,n,x,44.6,n,n,n
COc1ccc(OC)c(-n2c(Cn3c(-c4ccccn4)nc4ccccc43)n[nH]c2=S)c1,x,x,44.0,n,n,n
COc1ccc(CN2CCN(C(=O)c3cc(-c4cccnc4)nc4ccc(Cl)cc34)CC2)c(OC)c1OC,x,n,n,n,-23,x
CCOc1cc(N2CCOCC2)c(OCC)cc1NC(=O)c1cc(S(=O)(=O)N2CCOCC2)ccc1Cl,x,n,n,n,n,x
SMILES,E-sel inducer,Statin myotox sup,FGF22 binding,SIRT5 inh,rRNA inh HTS,FN deposit inh
COc1ccc(C(=O)Nc2ccccc2C(=O)NCCCn2ccnc2)cc1,x,x,x,x,x,n
CC(C)n1nc(C(=O)Nc2nc3ccccc3[nH]2)c2ccccc2c1=O,n,n,n,n,n,n
CN(C)CCCNC(=O)C[C@H]1CC[C@H]2[C@@H](COC[C@@H](O)CN2CC2CC2)O1,n,n,x,n,n,n
Cc1ccc2c3c(cccc13)-c1ccccc1C2=O,x,x,n,x,n,n
C[C@H](CO)N1C[C@H](C)[C@@H](CN(C)Cc2cncnc2)Oc2cc(-c3ccccc3F)ccc2S1(=O)=O,n,n,n,n,n,x
C[C@@H](NC(=O)[C@H]1[C@H](CO)[C@H]2Cn3c(cccc3=O)[C@H]2N1Cc1ccncc1)c1ccccc1,n,n,n,n,n,x
COc1ccc(NS(=O)(=O)c2ccc(Cl)c(NC(=O)c3ccccc3F)c2)cc1,n,n,n,x,-12.6,x
COc1ccc([Si](C)(C)[C@H]2[C@H](CCO)O[C@@]3(C(=O)N(Cc4cccc(NC(=O)[C@H](C)O)c4)c4ccccc43)[C@@H]2C)cc1,x,x,2.9,n,x,x
COc1ccc(CN(C2CCCC2)S(=O)(=O)c2ccc(-n3cnnn3)cc2)cc1OC,n,n,x,x,x,31.1
CN(C1CCCCC1)S(=O)(=O)c1cn(C)c(=O)n(C)c1=O,29.2,n,n,n,n,n
C[C@H]1CN([C@@H](C)CO)C(=O)c2cc(C#CC3CCCCC3)cnc2O[C@H]1CN(C)C(=O)Nc1ccccc1,n,n,n,n,n,n
COc1ccc(CC(=O)NNC(=O)CCC(=O)Nc2cc(C)ccc2C)cc1,x,x,44,n,n,n
O=C(O)Cc1c(O)ccc2ccccc12,x,121,x,x,x,n
Cc1ccc(S(=O)(=O)Nc2ccc3c(c2)C(=O)N([C@@H](C)CO)C[C@@H](C)[C@@H](CN(C)C(=O)Nc2ccc(F)cc2)OCCCC[C@H](C)O3)cc1,x,x,n,n,n,n
COc1ccccc1C#Cc1ccc([C@@H]2[C@@H](CO)N(C(=O)C3CCCC3)[C@H]2C#N)cc1,n,x,x,n,n,n
CCCC#Cc1ccc(CC[C@H]2O[C@H]3CC[C@@H](CO)O[C@H]3C[C@H]2NS(=O)(=O)c2ccccc2)cc1,x,x,x,20.0,x,x
Cc1ccc(-n2ccc(=O)c(-c3ccnc(SCc4cccc(Cl)c4)n3)n2)cc1,x,84,x,x,x,x
O=C(Nc1ccc(C(F)(F)F)cc1)N1C[C@@H]2N[C@H](C1)C2c1ccc(-c2cccc(F)c2)cc1 (some centres undefined),n,x,x,15!,n,n
O=C(c1ccccc1)c1cccn1CC(=O)N1CCCCCC1,x,109.7,x,x,x,x
COc1ccc2c(c1)Sc1ccccc1N2,n,x,n,x,n,x
CCCC(=O)Nc1ccc2c(c1)C(=O)N(C)C[C@H](OC)[C@@H](C)CN(CCc1ccccc1)[C@H](C)CO2,n,n,n,n,n,n
O=c1nc(N/N=C/c2c[nH]c3ccccc23)cn[nH]1,x,x,n,n,n,n
CC(C)(Cc1cccc(CC(C)(C)C(=O)O)c1)C(=O)O,n,n,17,n,n,n
